Measurements pooled from the literature.
Each line is one published result; the experiments were not run side by side.
FLT3 D835H: Receptor-type tyrosine-protein kinase FLT3 (FLT3, Homo sapiens, UniProt P36888, D835H)
FLT3 autoinhibited: Receptor-type tyrosine-protein kinase FLT3, autoinhibited (FLT3, Homo sapiens, UniProt P36888)
FLT3 D835V: Receptor-type tyrosine-protein kinase FLT3 (FLT3, Homo sapiens, UniProt P36888, D835V)
FLT3: Receptor-type tyrosine-protein kinase FLT3 (FLT3, Homo sapiens, UniProt P36888)
FLT3 D835Y: Receptor-type tyrosine-protein kinase FLT3 (FLT3, Homo sapiens, UniProt P36888, D835Y)
FLT3 K663Q: Receptor-type tyrosine-protein kinase FLT3 (FLT3, Homo sapiens, UniProt P36888, K663Q)
FLT3 R834Q: Receptor-type tyrosine-protein kinase FLT3 (FLT3, Homo sapiens, UniProt P36888, R834Q)
FLT3 N841I: Receptor-type tyrosine-protein kinase FLT3 (FLT3, Homo sapiens, UniProt P36888, N841I)

With `COc1cnc(Nc2cccc(S(N)(=O)=O)c2)nc1N1CCN(c2ccccc2)CC1` the remaining binding was 94% (FLT3 D835H; binding; competition with immobilised ligand; 1 µM).
For `C[C@H]1CCN(c2nccc(-c3cnn4ncccc34)n2)C1`, the remaining binding was 72% (FLT3 autoinhibited; binding; 1 µM).
`Nc1ncc2c(n1)-c1c([nH]c3ccc(C#CC4CC4)cc13)CCCC2` has a remaining binding of 82% (FLT3 autoinhibited; binding; competition with immobilised ligand; 1 µM).
`O=C(c1ccc(Nc2nccc(-c3cc4ccccc4s3)n2)cc1)N1CCC(N2CCCC2)CC1` gave a remaining binding of 64% (FLT3 autoinhibited; binding; competition with immobilised ligand; 1 µM).
`C[C@@H](c1ccc(-n2cnc3c(N)ncnc32)cc1)N1CCc2nn(C)c(Cc3ccccc3)c2C1=O` has a remaining binding of 87% (FLT3 D835V; binding; competition with immobilised ligand; 0.1 µM).
`c1cncc(-c2cccc(Nc3nccc(NC4CCCCC4)n3)c2)c1` gave a remaining binding of 0.35% (FLT3; binding; competition with immobilised ligand; 10 µM).
The remaining binding of `F[C@@H]1CCN(c2nccc(-c3cnn4ncccc34)n2)C1` is reported as 61% (FLT3 D835Y; binding; 1 µM).
The remaining binding of `O=C(NCC1CCOCC1)c1n[nH]cc1NC(=O)c1c(F)cccc1F` is reported as 91% (FLT3 K663Q; binding; competition with immobilised ligand; 1 µM).
`O=C(NCCCN1CCOCC1)c1ccc(Nc2nccc(-c3cc4ccccc4s3)n2)cc1` has a remaining binding of 37% (Receptor-type tyrosine-protein kinase FLT3 (FLT3, Homo sapiens, UniProt P36888, F691L/ITD); binding; competition with immobilised ligand; 1 µM).
The remaining binding of `C[C@@H]1CN(c2cc(-c3n[nH]c4ccc(OC5(C)CC5)cc34)ncn2)C[C@H](C)O1` is reported as 100% (FLT3 K663Q; cell-free assay; competition with immobilised ligand; 0.1 µM).
For `O=C(NCCCN1CCOCC1)c1ccc(Nc2ncc(Cl)c(-c3ccc(Cl)s3)n2)cc1`, the remaining binding was 7.4% (FLT3 R834Q; binding; competition with immobilised ligand; 1 µM).
The remaining binding of `CN(CCCC(F)(F)F)c1nccc(-c2cnn3ncccc23)n1` is reported as 100% (FLT3 autoinhibited; binding; 1 µM).
`Cc1cc(-n2nc(Cc3cc(F)cc(C(F)(F)F)c3)nc2C)ccc1C(N)=O` has a remaining binding of 100% (FLT3 autoinhibited; cell-free assay; competition with immobilised ligand; 1 µM).
`O=C(Nc1c[nH]nc1C(=O)NC1CCNCC1)c1cc(F)cc(F)c1` has a remaining binding of 100% (FLT3 D835V; binding; competition with immobilised ligand; 1 µM).
`O=C(NCc1ncc(C(F)(F)F)cc1Cl)c1ccc2c(c1)C1(CCS(=O)(=O)CC1)[C@H](C1CC1)N2S(=O)(=O)c1ccc(F)cc1` gave a remaining binding of 92% (FLT3 D835H; cell-free assay; competition with immobilised ligand; 1 µM).
The remaining binding of `COc1ncc2cc3ccccc3nc2c1C#N` is reported as 97% (FLT3 K663Q; cell-free assay; competition with immobilised ligand; 5 µM).
`CN(C)c1ncc(F)c(-c2cnn3ncccc23)n1` has a remaining binding of 86% (FLT3 D835H; binding; 1 µM).
`O=C1NC(c2ccccn2)Sc2ccccc21` (stereo not drawn) gave a remaining binding of 86% (FLT3 D835Y; cell-free assay; competition with immobilised ligand; 1 µM).
For `O=C(c1ccc(Nc2ncc(Cl)c(-c3ccc(Cl)s3)n2)cc1)N1CCC(N2CCCC2)CC1`, the remaining binding was 1.8% (FLT3 autoinhibited; binding; competition with immobilised ligand; 1 µM).
`CCc1ccccc1C(=O)Nc1n[nH]c2c(C)c(F)c(C3C(C#N)=C(C)N(C)C(C)=C3C#N)cc12` has a remaining binding of 88% (FLT3 autoinhibited; cell-free assay; competition with immobilised ligand; 1 µM).
For `COc1cnc(Nc2cccc(S(N)(=O)=O)c2)nc1N1CCN(c2ccccc2)C(=O)C1`, the remaining binding was 77% (FLT3 R834Q; binding; competition with immobilised ligand; 1 µM).
The remaining binding of `CN(C)c1ncnc(-c2ccc3nc(Nc4cc(CN5CCN(C(=O)CC(F)(F)F)CC5)ccn4)[nH]c3c2)c1Cl` is reported as 38% (FLT3 D835Y; cell-free assay; competition with immobilised ligand; 1 µM).
The remaining binding of `Cc1cnn2ncc(-c3ccnc(N(C)C)n3)c2c1` is reported as 66% (FLT3 D835V; binding; 1 µM).
`O=C(c1ccc(Nc2ncc(Cl)c(-c3cc4ccccc4s3)n2)cc1)N1CCC(N2CCCC2)CC1` has a remaining binding of 0% (FLT3 N841I; binding; competition with immobilised ligand; 1 µM).
`CNC(=O)[C@@H]1CC[C@@H](n2c(-c3ccc4cnccc4c3)nc3ccc(C(=O)NCc4cccc(C(N)=O)c4)cc32)C1` gave a remaining binding of 91% (FLT3 autoinhibited; binding; competition with immobilised ligand; 1 µM).
For `C=CC(=O)N1CCC(C(=O)NCC(=O)N2CCN(c3nc(-c4cnc(N)nc4C(F)F)nc(N4CCOCC4)n3)CC2)CC1`, the remaining binding was 84% (FLT3 R834Q; binding; competition with immobilised ligand; 1 µM).
The remaining binding of `N[C@@H]1CCN(c2nccc(-c3cnn4ncccc34)n2)C1` is reported as 100% (FLT3; binding; 1 µM).
`CN([C@@H]1CCc2c(CC(=O)O)c3cc(S(C)(=O)=O)ccc3n2C1)S(=O)(=O)c1ccc(F)cc1` has a remaining binding of 99% (FLT3 D835V; cell-free assay; competition with immobilised ligand; 1 µM).
`CN(C)c1nccc(-c2cnn3ncccc23)n1` gave a remaining binding of 100% (FLT3 K663Q; binding; 1 µM).
For `CCS(=O)(=O)c1cc2cc(C[C@](O)(CC(C)(C)c3ccc(F)cc3C(N)=O)C(F)(F)F)[nH]c2cn1`, the remaining binding was 93% (FLT3 N841I; cell-free assay; competition with immobilised ligand; 1 µM).
